The text below walks through data of ChEMBL document CHEMBL4219066, “Identification and Mitigation of Reactive Metabolites of 2-Aminoimidazole-Containing Microsomal Prostaglandin E Synthase-1 Inhibitors Terminated Due to Clinical Drug-Induced Liver Injury” (J Med Chem, 2018).

The nature of series [1]: Drug level in rat hepatocytes treated with 2-(2-Chloro-5-(pivalamidomethyl)benzamido)-N-phenyl-1Himidazole-4-carboxamide at 2 uM after 4 hrs by LC-MS/MS analysis. The format is ADME, cell-based, Hepatocyte.
Series [2] can be described thus: Drug level in human hepatocytes treated with 2-(2-Chloro-5-(pivalamidomethyl)benzamido)-N-phenyl-1Himidazole-4-carboxamide at 2 uM after 4 hrs by LC-MS/MS analysis. It counts as ADME, cell-based, Hepatocyte.
A short description of series [3]: In vivo drug level in human urine treated with LY3023703 by HPLC-MS analysis. The format is ADME, organism-based.
Series [4] can be described thus: Drug level in dog hepatocytes treated with 2-(Difluoromethyl)-N-(4-methyl-5-(4-(trifluoromethyl)-phenyl)-1H-imidazol-2-yl)-5-(pivalamidomethyl)nicotinamide at 2 uM after 4 hrs by LC-MS/MS analysis. The format is ADME, cell-based, Canis lupus familiaris, Hepatocyte.
Series [5] can be described thus: Drug level in dog hepatocytes treated with LY3023703 at 2 uM after 4 hrs by LC-MS/MS analysis. It counts as ADME, cell-based, Canis lupus familiaris, Hepatocyte.
Series [6] can be described thus: Drug level in rat hepatocytes treated with LY3023703 at 2 uM after 4 hrs by LC-MS/MS analysis. The format is ADME, cell-based, Hepatocyte.
Series [7] can be described thus: Drug level in human hepatocytes treated with LY3023703 at 2 uM after 4 hrs by LC-MS/MS analysis. It counts as ADME, cell-based, Hepatocyte.
Series [8] in a line: Drug level in dog hepatocytes treated with LY3031207 at 2 uM after 4 hrs by LC-MS/MS analysis. The format is ADME, cell-based, Canis lupus familiaris, Hepatocyte.
The nature of series [9]: Drug level in rat hepatocytes treated with LY3031207 at 2 uM after 4 hrs by LC-MS/MS analysis. The format is ADME, cell-based, Hepatocyte.
The nature of series [10]: In vivo drug level in human urine treated with LY3031207 by HPLC-MS analysis. The format is ADME, organism-based.
Series [11] is described as follows: Drug level in human hepatocytes treated with LY3031207 at 2 uM after 4 hrs by LC-MS/MS analysis. It counts as ADME, cell-based, Hepatocyte.
A short description of series [12]: In vivo drug level in human plasma treated with LY3031207 by HPLC-MS analysis. The format is ADME, organism-based.
Series [13] is described as follows: Drug level in rat hepatocytes treated with 2 -Chloro-N-(4,5-dimethyl-1H-imidazol-2-yl)-5-(pivalamidomethyl)benzamide at 2 uM after 4 hrs by LC-MS/MS analysis. It counts as ADME, cell-based, Hepatocyte.
Series [14] in a line: Drug level in human hepatocytes treated with 2 -Chloro-N-(4,5-dimethyl-1H-imidazol-2-yl)-5-(pivalamidomethyl)benzamide at 2 uM after 4 hrs by LC-MS/MS analysis. The format is ADME, cell-based, Hepatocyte.
Series [15] can be described thus: Drug level in Beagle dog plasma treated with LY3023703 at 300 to 600 mg/kg, po measured after 2 hrs post dose by LC/MS analysis. The settings on record: in vivo. It counts as ADME, organism-based, Canis lupus familiaris.
A short description of series [16]: Drug level in rat hepatocytes treated with 2-Chloro-N-(4-methyl-1H-imidazol-2-yl)-5-(pivalamidomethyl)benzamide at 2 uM after 4 hrs by LC-MS/MS analysis. The format is ADME, cell-based, Hepatocyte.
A short description of series [17]: Drug level in human hepatocytes treated with 2-Chloro-N-(4-methyl-1H-imidazol-2-yl)-5-(pivalamidomethyl)benzamide at 2 uM after 4 hrs by LC-MS/MS analysis. The format is ADME, cell-based, Hepatocyte.
Series [18] in a line: Drug level in rat hepatocytes treated with 2-(Difluoromethyl)-N-(4-methyl-5-(4-(trifluoromethyl)-phenyl)-1H-imidazol-2-yl)-5-(pivalamidomethyl)nicotinamide at 2 uM after 4 hrs by LC-MS/MS analysis. It counts as ADME, cell-based, Hepatocyte.
Series [19] can be described thus: Drug level in human hepatocytes treated with 2-(Difluoromethyl)-N-(4-methyl-5-(4-(trifluoromethyl)-phenyl)-1H-imidazol-2-yl)-5-(pivalamidomethyl)nicotinamide at 2 uM after 4 hrs by LC-MS/MS analysis. The format is ADME, cell-based, Hepatocyte.
Series [20] is described as follows: Drug metabolism in rat hepatocytes assessed as 2-(2-chloro-5-(pivalamidomethyl)benzamido)-1H-imidazole-4-carboxylic acid formation at 2 uM after 4 hrs by LC-MS/MS analysis. It counts as ADME, cell-based, Hepatocyte.
Series [21] can be described thus: Drug metabolism in human hepatocytes assessed as 2-(2-chloro-5-(pivalamidomethyl)benzamido)-1H-imidazole-4-carboxylic acid formation at 2 uM after 4 hrs by LC-MS/MS analysis. The format is ADME, cell-based, Hepatocyte.
Series [22] in a line: In vivo drug level in human plasma treated with LY3023703 by HPLC-MS analysis. It counts as ADME, organism-based.
A short description of series [23]: Drug level in human liver microsomes treated with 2-Chloro-N-(4-methyl-1H-imidazol-2-yl)-5-(pivalamidomethyl)benzamide at 2 uM after 0.5 hrs in presence of 1:1 ratio of unlabeled GSH and [glycine 13C2,15N]-labelled GSH by HPLC-MS analysis. The format is ADME, microsome. The gist of the method:
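Glutathione-trapping incubation in human liver microsomes fortified with GSH to capture reactive intermediates. Metabolites and GSH adducts were identified by MS.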

For `CC(C)(C)C(=O)NCc1ccc(Cl)c(C(=O)O)c1`, the Drug metabolism entry in series [1] and in [2] was “Metabolite_Detected” each time.
Regarding `Cc1nc(NC(=O)c2cc(CN)cnc2C(F)F)[nH]c1-c1ccc(C(F)(F)F)cc1`, the Drug metabolism entry in series [3] is listed as “Metabolite_Detected”.
For the molecule `CC(C)(C)C(=O)NCc1cnc(C(F)F)c(C(=O)Nc2nc(CO)c(-c3ccc(C(F)(F)F)cc3)[nH]2)c1`, the Drug metabolism result in [4] is listed as “Metabolite_Detected”.
As to `CC(C)C(=O)NCc1cnc(C(F)F)c(C(=O)NC(=N)N)c1`, the Drug metabolism entry in series [3], in series [5], in series [6] and in series [7] was “Metabolite_Detected” in each case.
In the case of `CC(C)(C)C(=O)NCc1ccc(Cl)c(C(=O)Nc2nc(O)c[nH]2)c1`, the Drug metabolism result in [8], in series [9], in [10], in series [11] and in series [12] was “Metabolite_Detected” each time.
On to `Cc1nc(NC(=O)c2cc(CNC(=O)C(C)(C)CO)ccc2Cl)[nH]c1C`, for which the Drug metabolism result in series [13] and in series [14] was “Metabolite_Detected” each time.
Take `CC(=O)Nc1nc(C)c(-c2ccc(C(F)(F)F)cc2)[nH]1`: the Drug metabolism entry in [15] was “Metabolite_Detected”.
On to `Cc1c[nH]c(NC(=O)c2cc(CNC(=O)C(C)(C)CO)ccc2Cl)n1`, for which the Drug metabolism entry in series [16] and in [17] was “Metabolite_Detected” in each case.
In the case of `Cc1nc(NC(=O)c2cc(CNC(=O)C(C)(C)CO)cnc2C(F)F)[nH]c1-c1ccc(C(F)(F)F)cc1`, the Drug metabolism entry in [18], in series [19] and in series [4] was “Metabolite_Detected” each time.
Take `CC(C)(C)C(=O)NCc1ccc(Cl)c(C(=O)NC2=NC(O)C(O)N2)c1` (configuration not stated): the Drug metabolism result in series [8], in series [9], in series [10] and in [11] was “Metabolite_Detected” each time.
Consider `CC(C)(C)C(=O)NCc1ccc(Cl)c(C(=O)Nc2nc(CO)c[nH]2)c1`, for which the Drug metabolism result in series [16], in series [17], in [20] and in series [21] was “Metabolite_Detected” each time.
In the case of `CC(C)(C)C(=O)NCc1ccc(Cl)c(C(=O)NC(=N)N)c1`, the Drug metabolism result in series [10], in [16], in series [13], in series [17], in series [14] and in [12] was “Metabolite_Detected” each time.
With `C=C(C)C(=O)NCc1cnc(C(F)F)c(C(=O)Nc2nc(C)c(-c3ccc(C(F)(F)F)cc3)[nH]2)c1`, the Drug metabolism entry in series [6] and in series [22] was “Metabolite_Detected” throughout.
For `Cc1nc(NC(=O)c2cc(CNC(=O)C(C)CO)cnc2C(F)F)[nH]c1-c1ccc(C(F)(F)F)cc1` (configuration not stated), the Drug metabolism result in series [3], in [15], in series [6], in series [7] and in series [22] was “Metabolite_Detected” throughout.
Take `CC(C)(CO)C(=O)NCc1ccc(Cl)c(C(=O)Nc2ncc[nH]2)c1`: the Drug metabolism entry in [8], in series [9], in series [10], in [11] and in series [12] was “Metabolite_Detected” throughout.
With `CC(C)(C)C(=O)NCc1cnc(C(F)F)c(C(=O)NC(=N)N)c1`, the Drug metabolism entry in series [18], in series [19] and in series [4] was “Metabolite_Detected” throughout.
Consider `Cc1nc(NC(=O)c2cc(CNC(=O)C(C)(C)O)cnc2C(F)F)[nH]c1-c1ccc(C(F)(F)F)cc1`, for which the Drug metabolism entry in series [3], in series [5], in series [15], in series [6], in series [7] and in series [22] was “Metabolite_Detected” throughout.
For `Cc1nc(N)[nH]c1-c1ccc(C(F)(F)F)cc1`, the Drug metabolism result in series [15], in [6] and in [7] was “Metabolite_Detected” each time.
Take `CC(C)(CO)C(=O)NCc1ccc(Cl)c(C(=O)Nc2nc(C(=O)Nc3ccccc3)c[nH]2)c1`: the Drug metabolism result in [1] and in [2] was “Metabolite_Detected” each time.
On to `Cc1[nH]c(NC(=O)c2cc(CNC(=O)C(C)(C)C)ccc2Cl)nc1CO`, for which the Drug metabolism entry in series [13] and in [14] was “Metabolite_Detected” throughout.
With `Cc1nc(N[C@@H]2O[C@H](C(=O)O)[C@@H](O)[C@H](O)[C@H]2O)[nH]c1-c1ccc(C(F)(F)F)cc1`, the Drug metabolism result in [15] is listed as “Metabolite_Detected”.
Turning to `CC(C)(CO)C(=O)NCc1ccc(Cl)c(C(=O)NC(=N)N)c1`, in series [10], the Drug metabolism result is reported as “Metabolite_Detected”.
For the molecule `CC(C)(C)C(=O)NCc1ccc(Cl)c(C(=O)Nc2nc(CSC[C@H](NC(=O)CC[C@H](N)C(=O)O)C(=O)NCC(=O)O)c[nH]2)c1`, the Drug metabolism entry in series [23] is “Metabolite_Detected”.
For the molecule `CC(C)(C)C(=O)NCc1ccc(Cl)c(C(=O)Nc2nc(CSC[C@H](N)C(=O)NCC(=O)O)c[nH]2)c1`, the Drug metabolism entry in [23] is reported as “Metabolite_Detected”.
